According to ChEMBL document CHEMBL4732262, “Identification of two novel thiophene analogues as inducers of autophagy mediated cell death in breast cancer cells” (Bioorg Med Chem, 2021):
pIC50: −log10 of the molar value. Activity calls are given as the source filed them. The rule behind the calls is not given here.

Assays:
MCF7 [1] = assay: Induction of autophagy in human MCF7 cells assessed as increase in PIK3CG mRNA expression at 2.5 uM after 24 hrs by RT-PCR analysis; format: functional, cell-based
Method in brief: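 Total RNA was taken with TRIzol from MCF7 cells treated 24 h with 2.5 µM compound or DMSO, then reverse transcribed. SYBR Green qPCR ran 40 cycles of 95 °C 15 s / 60 °C 1 min. Relative expression was calculated by 2^-ΔΔCt against DMSO-treated cells, normalized to housekeeping genes (GAPDH, B2M and others). Samples run in duplicate, two independent experiments, values averaged.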

MCF7 [2] = assay: Induction of apoptosis in human MCF7 cells assessed as increase in cell death at 2.5 uM after 24 hrs by EtBr/AO staining based fluorescence microscopic method; format: functional
Method in brief: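 ~5 × 10^4 MCF7 cells on coverslips given 2.5 µM for 24 h, then PBS-washed and stained with 1:1 ethidium bromide/acridine orange (0.4 mg/ml each). Viewed by fluorescence microscopy, excitation 480 nm with a 515–530 nm barrier filter. Apoptotic, necrotic and viable cells scored from 200 cells per sample.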

MCF7 [3] = assay: Induction of autophagy in human MCF7 cells expressing GFP-LC3 assessed as distinct puncta pattern at 2.5 uM after 24 hrs by live-cell confocal microscopic analysis; format: functional, cell-based
Method in brief: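 MCF7 cells (~1 × 10^6) at 70% confluency on glass-bottom dishes were transiently transfected with GFP-LC3 (Lipofectamine 3000). 24 h later they received 2.5 µM compound or DMSO for another 24 h. Nuclei were stained with Hoechst 33342 and lysosomes with LysoTracker Red DND-99, then imaged by live-cell confocal microscopy. LC3 puncta were counted in at least 10 cells from 3 fields. Two independent experiments.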

MCF7 [4] = assay: Induction of autophagy in human MCF7 cells assessed as increase in LC3-2 to LC3-1 protein ratio at 2.5 uM after 24 hrs by Western blot analysis; format: functional, cell-based
Method in brief: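 MCF7 cells (~5 × 10^6) left untreated (DMSO control) or exposed to 2.5 µM compound for 24 h. Lysed in RIPA buffer, probed overnight at 4 °C, then given infrared-tagged secondary antibodies for 1 h at 37 °C and imaged by infrared scanning. LC3-II/I ratio and p62 taken by densitometry with GAPDH as loading control. Two independent experiments.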

MCF7 [5] = assay: Induction of autophagy in human MCF7 cells assessed as increase in ATG16L2 mRNA expression at 2.5 uM after 24 hrs by RT-PCR analysis; format: functional, cell-based
Method in brief: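 MCF7 cells given 2.5 µM or DMSO for 24 h. Total RNA extracted with TRIzol and reverse-transcribed, then SYBR Green qPCR across 34 autophagy-regulatory genes (95 °C 10 min; 40 cycles of 95 °C 15 s and 60 °C 1 min). Relative expression by 2^-ΔΔCt against housekeeping genes and DMSO control, shown as log2. Two independent experiments.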

MCF7 [6] = assay: Induction of apoptotic in human MCF7 cells assessed as increase in Bim protein expression at 2.5 uM after 24 hrs by Western blot analysis; format: functional, cell-based
Method in brief: (§1)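 MCF7 or MDA-MB-231 cells given 2.5 µM or DMSO for 24 h, then lysed in RIPA buffer. Immunoblots probed overnight at 4 °C, followed by infrared-labelled secondary antibody for 1 h at 37 °C. Bands imaged and quantified densitometrically, with GAPDH as loading control. Representative of two independent experiments.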

MCF7 [7] = assay: Induction of autophagy in human MCF7 cells assessed as increase in GADD34 protein expression at 2.5 uM after 24 hrs by Western blot analysis; format: functional, cell-based; method in brief: as §1
MCF7 [8] = assay: Induction of autophagy in human MCF7 cells assessed as increase in DDIT3 mRNA expression at 2.5 uM after 24 hrs by PCR microarray analysis; format: functional, cell-based
Method in brief: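 MCF7 cells given 2.5 µM or DMSO for 24 h. cDNA run on an Unfolded Protein Response RT2 Profiler PCR array. Changes computed by 2^-ΔΔCt (log2) against control, normalised to the mean of ACTB, B2M, GAPDH, HPRT1 and RPLPO.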

MCF7 [9] = assay: Induction of autophagy in human MCF7 cells assessed as LC3-2 to LC3-1 protein ratio at 2.5 uM after 24 hrs in presence of chloroquine by Western blot analysis (reference value: 0.52 to 0.65)
MCF7 [10] = assay: Induction of apoptosis in human MCF7 cells assessed as morphological changes at 2.5 uM after up to 24 hrs by phase contrast microscopic method; format: functional, cell-based; details: time hrs <=24
Method in brief: (§2)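 ~5 × 10^4 cells in 6-well plates, either DMSO control or 2.5 µM. Morphology imaged at 0, 6, 12 and 24 h.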

MCF7 (Homo sapiens) = assay: Induction of apoptosis in human MCF7 cells assessed as increase in cell death at 2.5 uM after 24 hrs by EtBr/AO staining based fluorescence microscopic method relative to tanshinone-2A
MCF7 [11] = assay: Induction of apoptosis in human MCF7 cells at 2.5 uM after 24 hrs by annexin V-FITC/Propidium iodide staining based flow cytometric analysis relative to tanshinone-1; format: functional
MDA-MB-231 [12] = assay: Cytotoxicity against human MDA-MB-231 cells assessed as reduction in cell viability after 24 hrs by MTT assay; format: functional, cell-based; details: MDA-MB-231, 24 h
Method in brief: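 Cells seeded ~5 × 10^3 per well in 96-well plates, exposed to 0–40 µM for 24 h. MTT added at 0.5 mg/ml for 3 h, formazan dissolved in DMSO, absorbance read at 540 nm. IC50 taken from plotted curves. Duplicate wells, two independent repeats. MCF7 grown in DMEM, MDA-MB-231 in RPMI, both with 10% FBS at 37 °C and 5% CO2.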

MDA-MB-231 [13] = assay: Induction of apoptosis in human MDA-MB-231 cells assessed as late apoptotic cells at 2.5 uM after 24 hrs by annexin V-FITC/Propidium iodide staining based flow cytometric analysis (reference value: 0.08%); format: functional
MDA-MB-231 [14] = assay: Induction of apoptosis in human MDA-MB-231 cells at 2.5 uM after 24 hrs by annexin V-FITC/Propidium iodide staining based flow cytometric analysis relative to tanshinone-2A; format: functional
MCF7 [15] = assay: Cytotoxicity against human MCF7 cells assessed as reduction in cell viability at 25 to 100 uM after 24 hrs in presence of chloroquine by MTT assay; format: functional, cell-based; details: dose 25-100 µM
Method in brief: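 ~0.5 × 10^5 cells per well in six-well plates given 2.5 µM test agent together with chloroquine at 25, 50 or 100 µM, 24 h at 37 °C in humidified CO2. Viability read by MTT. Duplicate assays from two independent experiments, shown with SD.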

MCF7 [16] = assay: Induction of autophagy in human MCF7 cells assessed as LC3-2 to LC3-1 protein ratio at 2.5 uM after 24 hrs by Western blot analysis (reference value: 0.22 to 0.8); format: functional
MCF7 [17] = assay: Induction of apoptosis in human MCF7 cells assessed as change in Bak1 protein expression at 2.5 uM after 24 hrs by Western blot analysis; format: functional, cell-based; method in brief: as §1
MDA-MB-231 [18] = assay: Induction of apoptosis in human MDA-MB-231 cells assessed as reduction in size of cells at 2.5 uM by phase contrast microscopic method; format: functional, cell-based; details: time 6-24 hrs, TDE = time-dependent effect; method in brief: as §2

O=C1C(=O)c2sccc2-c2ccccc21
Activity (MCF7 [1]): Active | Activity (MCF7 [2]): Active | Activity (MCF7 [3]): Active | Activity (MCF7 [4]): Active | Activity (MCF7 [5]): Active | Activity (MCF7 [6]): Active | Activity (MCF7 [7]): Active | Activity (MCF7 [8]): Active | Ratio (MCF7 [9]): 1.1 | Activity (MCF7 [10]): Active | fold change (FC) (MCF7 (Homo sapiens)): 2 | fold change (FC) (MCF7 [11]): >=2 | pIC50 (MDA-MB-231 [12]): 5.53 | Activity (MDA-MB-231 [13]): 14.9% | fold change (FC) (MDA-MB-231 [14]): >=2 | Activity (MCF7 [15]): inactive | Ratio (MCF7 [16]): 7.14 | Activity (MCF7 [17]): inactive | Activity (MDA-MB-231 [18]): Tde

O=C1C(=O)c2ccsc2-c2ccccc21
Activity (MCF7 [1]): Active | Activity (MCF7 [2]): Active | Activity (MCF7 [3]): Active | Activity (MCF7 [4]): Active | Activity (MCF7 [5]): Active | Activity (MCF7 [6]): Active | Activity (MCF7 [7]): Active | Activity (MCF7 [8]): Active | Ratio (MCF7 [9]): 0.92 | Activity (MCF7 [10]): Active | fold change (FC) (MCF7 (Homo sapiens)): 2 | fold change (FC) (MCF7 [11]): >=2 | pIC50 (MDA-MB-231 [12]): 5.59 | Activity (MDA-MB-231 [13]): 10.9% | fold change (FC) (MDA-MB-231 [14]): >=2 | Activity (MCF7 [15]): inactive | Ratio (MCF7 [16]): 16.3 | Activity (MCF7 [17]): inactive | Activity (MDA-MB-231 [18]): Tde
